In ChEMBL document CHEMBL2163332 (J Med Chem, 2012):
Active and inactive are the calls of the source. The rule behind the calls is not given here.

Key:
[1] = biological target: Delta-type opioid receptor (Mus musculus) (UniProt P32300); assay: Agonist activity at delta opioid receptor in Kunming mouse vas deferens assessed as inhibition of electrically-stimulated muscle contraction in presence of delta opioid receptor antagonist naltrindole; assay type: functional, tissue-based
[2] = test system: Mus musculus; assay: Antinociceptive activity in naloxone treated Kunming mouse assessed as inhibition of heat-induced tail flick at 20 nmol/kg, icv after 10 mins post naloxone treatment; assay type: functional, organism-based
Outline: (§1)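 Male Kunming mice (18−22 g), peptide or saline given icv; tail immersed in 50 ± 0.2 °C water and withdrawal latency recorded; only mice with baseline latency about 3−5 s used. Readings at 5, 10, 15, 20, 30, 40, 50 and 60 min post-injection; 10−15 mice per group. Naloxone 2 mg/kg ip 10 min before icv dosing for antagonism. ED50 with 95% confidence limits by graded dose−response.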

[3] = biological target: Delta-type opioid receptor (Mus musculus, UniProt P32300); assay: Agonist activity at delta opioid receptor in Kunming mouse vas deferens assessed as inhibition of electrically-stimulated muscle contraction; assay type: functional, tissue-based
Sequence of Delta-type opioid receptor (Mus musculus, UniProt P32300) (P32300 whole entry): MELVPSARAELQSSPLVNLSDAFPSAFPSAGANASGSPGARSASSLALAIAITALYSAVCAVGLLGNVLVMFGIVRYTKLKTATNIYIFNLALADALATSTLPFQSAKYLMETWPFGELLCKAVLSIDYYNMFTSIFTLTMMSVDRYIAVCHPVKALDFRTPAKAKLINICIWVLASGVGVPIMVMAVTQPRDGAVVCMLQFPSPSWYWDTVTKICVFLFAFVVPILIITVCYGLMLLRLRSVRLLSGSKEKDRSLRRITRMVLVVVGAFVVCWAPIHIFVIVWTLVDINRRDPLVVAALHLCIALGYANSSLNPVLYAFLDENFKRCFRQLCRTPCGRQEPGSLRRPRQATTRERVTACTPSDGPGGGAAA

[4] = biological target: T1, Mu-type opioid receptor (Homo sapiens, UniProt P35372); assay: Displacement of [3H]DAMGO from FLAG-tagged mu opioid receptor expressed in HEK293 cells after 60 mins by liquid scintillation counter; assay type: cell-based
T1 sequence (P35372 whole entry): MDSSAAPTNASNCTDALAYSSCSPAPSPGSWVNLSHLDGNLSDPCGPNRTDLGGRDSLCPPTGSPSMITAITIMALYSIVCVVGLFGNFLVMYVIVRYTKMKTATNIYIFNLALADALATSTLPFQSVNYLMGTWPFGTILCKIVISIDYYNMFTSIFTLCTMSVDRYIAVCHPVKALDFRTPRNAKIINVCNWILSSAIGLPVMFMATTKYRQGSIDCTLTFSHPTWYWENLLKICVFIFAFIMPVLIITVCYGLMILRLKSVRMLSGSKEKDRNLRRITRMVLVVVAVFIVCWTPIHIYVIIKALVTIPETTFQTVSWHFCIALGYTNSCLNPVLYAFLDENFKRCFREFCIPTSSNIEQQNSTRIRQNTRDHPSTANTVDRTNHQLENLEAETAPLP

[5] = biological target: Delta-type opioid receptor (Homo sapiens, UniProt P41143); assay: Displacement of [3H]DPDPE from Myc-tagged delta opioid receptor expressed in HEK293 cells after 60 mins by liquid scintillation counter; assay type: cell-based
Sequence of Delta-type opioid receptor (Homo sapiens, UniProt P41143) (P41143 whole entry): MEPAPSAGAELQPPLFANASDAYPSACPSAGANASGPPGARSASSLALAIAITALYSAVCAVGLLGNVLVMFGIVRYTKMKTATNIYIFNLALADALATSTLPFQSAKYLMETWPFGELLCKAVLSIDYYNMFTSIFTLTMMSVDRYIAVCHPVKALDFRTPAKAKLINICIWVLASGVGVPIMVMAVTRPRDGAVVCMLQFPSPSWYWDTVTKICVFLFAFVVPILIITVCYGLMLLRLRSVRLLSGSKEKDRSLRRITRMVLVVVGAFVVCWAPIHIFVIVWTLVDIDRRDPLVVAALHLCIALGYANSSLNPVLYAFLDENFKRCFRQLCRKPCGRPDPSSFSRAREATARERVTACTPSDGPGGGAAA

[6] = Selectivity ratio of Ki for Myc-tagged delta opioid receptor to Ki for FLAG-tagged mu opioid receptor
[7] = biological target: Mu-type opioid receptor (Cavia porcellus, UniProt P97266); assay: Agonist activity at mu opioid receptor in guinea pig ileum assessed as inhibition of electrically-stimulated muscle contraction; assay type: functional, tissue-based
Sequence of Mu-type opioid receptor (Cavia porcellus, UniProt P97266) (P97266 whole entry): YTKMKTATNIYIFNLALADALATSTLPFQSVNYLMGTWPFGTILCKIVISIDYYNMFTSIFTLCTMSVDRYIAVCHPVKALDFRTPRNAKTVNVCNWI

[8] = biological target: T1, Mu-type opioid receptor; assay: Agonist activity at mu opioid receptor expressed in HEK293 cells assessed as inhibition of forskolin-induced cAMP accumulation after 30 mins by liquid scintillation counter; assay type: functional, cell-based
[9] = biological target: T1, Mu-type opioid receptor; assay: Agonist activity at mu opioid receptor expressed in HEK293 cells assessed as inhibition of forskolin-induced cAMP accumulation after 30 mins by liquid scintillation counter relative to control; assay type: functional, cell-based
Outline: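 MOR-expressing HEK293 cells seeded at 80% confluence the day before, washed with serum-free medium, preincubated 10 min at 37 °C with 1 mM IBMX, then peptide (5 × 10−11 to 5 × 10−5 M) with 50 μM forskolin added for 30 min at 37 °C. Lysis in 0.2 N HCl, neutralisation, cAMP measured by competition with [3H]cAMP for PKA (≥2 h, 4 °C) and charcoal separation; scintillation counting.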

[10] = test system: Mus musculus; assay: Antinociceptive activity in icv dosed Kunming mouse assessed as inhibition of heat-induced tail flick after 5 to 60 mins; assay type: functional; details: for ED50: central; outline: as §1
[11] = test system: Mus musculus; assay: Antinociceptive activity in Kunming mouse assessed as inhibition of heat-induced tail flick at 0.67 to 20 nmol/kg, icv; assay type: functional, organism-based; details: TDE = time-dependent effect; outline: as §1
[12] = Half life in mouse brain homogenates; assay type: ADME, tissue-based; details: brain homogenate
Outline: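 Peptide incubated at 37 °C in twice-washed 15% mouse brain membrane homogenate, final protein 2.1 mg/mL in 50 mM Tris, pH 7.4. Aliquots centrifuged 13000g, 15 min, 4 °C, filtered 0.22 μm and analysed by C18 RP-HPLC (acetonitrile/water, 0.05% TFA). Half-life from pseudo-first-order disappearance kinetics; at least three experiments.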

[13] = biological target: T1, Mu-type opioid receptor; assay: Agonist activity at human FLAG-tagged mu opioid receptor expressed in HEK293 cells assessed as induction of ERK1/2 phosphorylation at 10 nM after 10 mins by Western blot analysis; assay type: functional, cell-based
Outline: (§2)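 Stable HEK293 line with FLAG-tagged MOR, in 12-well plates and serum-starved 16 h, then exposed to peptide at various concentrations for 10 min at 37 °C. Lysis in RIPA with 10 μM PMSF and phosphatase inhibitors. 20 μg protein run on 10% SDS-PAGE, blotted to PVDF and probed for phospho-ERK1/2 (Thr202/Tyr204) and total ERK1/2 (1:1000), ECL detection; at least three independent experiments.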

[14] = biological target: T1, Mu-type opioid receptor; assay: Agonist activity at human FLAG-tagged mu opioid receptor expressed in HEK293 cells assessed as induction of ERK1/2 phosphorylation after 10 mins by Western blot analysis; assay type: functional, cell-based; outline: as §2
[15] = biological target: T1, Mu-type opioid receptor; assay: Agonist activity at human FLAG-tagged mu opioid receptor expressed in HEK293 cells assessed as induction of ERK1/2 phosphorylation at 1 pM after 10 mins by Western blot analysis; assay type: functional, cell-based; outline: as §2

Sequence of Delta-type opioid receptor (Mus musculus) (P32300 whole entry): as the sequence (P32300 whole entry) above

Compound | inhibition [1] | inhibition [2] | IC50 [3] | Ki [4] | Ki [5] | Ratio Ki [6] | IC50 [7] | EC50 [8] | inhibition [8] | Emax [9] | inhibition [10] | ED50 [10] | inhibition [11] | half-life [12] | Activity [13] | Activity [14] | Activity [15]
NC(=O)[C@H](Cc1ccccc1)NC(=O)[C@H](Cc1c[nH]c2ccccc12)NC(=O)[C@@H]1CCCN1C(=O)[C@@H](N)Cc1ccc(O)cc1 | inactive |  |  |  |  |  |  |  |  |  |  |  |  |  |  |  | 
C=C(C(N)=O)[C@@H](NC(=O)[C@H](Cc1c[nH]c2ccccc12)NC(=O)[C@@H]1CCCN1C(=O)[C@@H](N)Cc1ccc(O)cc1)c1cccc(Cl)c1 | inactive | inactive | 69.4 nM | 3.49 nM | 5820 nM | 1670 | 7.66 nM | 0.72 nM | Dose-dependent effect | 92.5% | Dose-dependent effect | 0.00928 µmol/kg | tde | 1.5 h |  |  | 
C=C(C(N)=O)[C@@H](NC(=O)[C@H](Cc1c[nH]c2ccccc12)NC(=O)[C@@H]1CCCN1C(=O)[C@@H](N)Cc1ccc(O)cc1)c1ccccc1Cl | inactive |  | 365 nM | 5.48 nM | 14900 nM | 2720 | 16.6 nM | 0.84 nM | Dose-dependent effect | 82.6% |  |  |  |  |  |  | 
C=C(C(=O)N[C@@H](Cc1ccccc1)C(N)=O)[C@@H](NC(=O)[C@@H]1CCCN1C(=O)[C@@H](N)Cc1ccc(O)cc1)c1ccccc1 | inactive |  | > 10000 nM | 103 nM | 59300 nM | 576 | 20.9 nM | 36.5 nM | Dose-dependent effect | 70.8% | Dose-dependent effect |  |  |  |  |  | 
C=C(C(N)=O)[C@@H](NC(=O)[C@H](Cc1c[nH]c2ccccc12)NC(=O)[C@@H]1CCCN1C(=O)[C@@H](N)Cc1ccc(O)cc1)c1ccc(OC)cc1 | inactive |  | 299 nM | 4.83 nM | 10200 nM | 2110 | 84.2 nM | 10.9 nM | Dose-dependent effect | 85.6% |  |  |  |  |  |  | 
C=C(C(N)=O)[C@@H](NC(=O)[C@H](Cc1c[nH]c2ccccc12)NC(=O)[C@@H]1CCCN1C(=O)[C@@H](N)Cc1ccc(O)cc1)c1ccc(Cl)cc1 | inactive |  | 36.7 nM | 7.12 nM | 10800 nM | 1520 | 15.3 nM | 12 nM | Dose-dependent effect | 85.6% | Dose-dependent effect |  |  |  |  |  | 
C=C(C(N)=O)[C@@H](NC(=O)[C@H](Cc1c[nH]c2ccccc12)NC(=O)[C@@H]1CCCN1C(=O)[C@@H](N)Cc1ccc(O)cc1)c1cccc2ccccc12 | inactive |  | 84.4 nM | 26 nM | 84700 nM | 3260 | 33.9 nM | 72.3 nM | Dose-dependent effect | 71% |  |  |  |  |  |  | 
C=C(C(N)=O)[C@@H](NC(=O)[C@H](Cc1c[nH]c2ccccc12)NC(=O)[C@@H]1CCCN1C(=O)[C@@H](N)Cc1ccc(O)cc1)c1ccoc1 | inactive | inactive | 10.2 nM | 0.274 nM | 50900 nM | 186000 | 3.94 nM | 0.0342 nM | Dose-dependent effect | 98.7% | Dose-dependent effect | 0.00155 µmol/kg | tde | 1.47 h | Active | Dose-dependent effect | Active
C=C(C(N)=O)[C@@H](NC(=O)[C@H](Cc1c[nH]c2ccccc12)NC(=O)[C@@H]1CCCN1C(=O)[C@@H](N)Cc1ccc(O)cc1)c1ccc(F)cc1 | inactive |  | 130 nM | 13.7 nM | 17000 nM | 1240 | 31.5 nM | 7.35 nM | Dose-dependent effect | 81.5% | Dose-dependent effect |  |  |  |  |  | 
NC(=O)[C@H](Cc1ccccc1)NC(=O)[C@H](Cc1ccccc1)NC(=O)[C@@H]1CCCN1C(=O)[C@@H](N)Cc1ccc(O)cc1 | inactive |  |  |  |  |  |  |  |  | 82.8% |  |  |  |  |  |  | 
C=C(C(N)=O)[C@@H](NC(=O)[C@H](Cc1c[nH]c2ccccc12)NC(=O)[C@@H]1CCCN1C(=O)[C@@H](N)Cc1ccc(O)cc1)c1ccc2ccccc2c1 | inactive |  | 141 nM | 27.4 nM | 84900 nM | 3100 | 18.2 nM | 70.3 nM | Dose-dependent effect | 67.5% |  |  |  |  |  |  | 
C=C(C(N)=O)[C@@H](NC(=O)[C@H](Cc1c[nH]c2ccccc12)NC(=O)[C@@H]1CCCN1C(=O)[C@@H](N)Cc1ccc(O)cc1)c1ccc2c(c1)OCO2 | inactive |  | 432 nM | 7.73 nM | 18700 nM | 2420 | 14.3 nM | 10.7 nM | Dose-dependent effect | 83.9% |  |  |  |  |  |  | 
C=C(C(N)=O)[C@@H](NC(=O)C(=C)[C@@H](NC(=O)[C@@H]1CCCN1C(=O)[C@@H](N)Cc1ccc(O)cc1)c1ccccc1)c1ccccc1 | inactive |  | 166 nM | 15.7 nM | 11000 nM | 699 | 38.1 nM | 45.1 nM | Dose-dependent effect | 60.3% | Dose-dependent effect |  |  |  |  |  | 
